Experimental data as given in ChEMBL document CHEMBL4038321, “Design, Synthesis, and Pharmacokinetics of a Bone-Targeting Dual-Action Prodrug for the Treatment of Osteoporosis” (J Med Chem, 2017).

Tests used:
[1] = tested on: Plasma; experiment: Drug metabolism in rat plasma assessed as tritium label liberation preincubated with rat plasma followed by bovine bone powder addition measured after 30 mins; format: ADME, cell-free; details: 0.5 h
In short: (§1)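 Tritium-labelled conjugate incubated in rat plasma at 37 °C. At fixed times the incubate was stirred with bovine bone powder to adsorb intact conjugate and any cleaved bisphosphonate. Unbound radioactivity in the supernatant was then counted as liberated label.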

[2] = tested on: Plasma; experiment: Drug metabolism in rat plasma assessed as tritium label liberation preincubated with rat plasma followed by bovine bone powder addition measured after 4 hrs; format: ADME, cell-free; in short: as §1
[3] = tested on: Plasma; experiment: Drug metabolism in rat plasma assessed as tritium label liberation preincubated with rat plasma followed by bovine bone powder addition measured after 24 hrs; format: ADME, cell-free; in short: as §1
[4] = tested on: Serum; experiment: Drug metabolism in rat serum assessed as tritium label liberation preincubated with bovine bone powder followed by rat serum addition measured after 24 hrs; format: ADME, cell-free
In short: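 Tritium-labelled conjugate first bound to bovine bone powder for 30 min in buffer. The powder was filtered, resuspended and incubated in fresh rat serum. Buffer and inactivated serum were run alongside. Tritium liberated after 24 h was measured.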

[5] = tested on: Rattus norvegicus; experiment: Toxicity in Sprague-Dawley rat at 31 uCi, iv administered via tail vein after 6 hrs; format: organism-based; details: in vivo
In short: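 Three female Sprague Dawley rats, about 23 weeks old on arrival, received an IV tail-vein injection of 5 mg/kg conjugate with 31.0 µCi [3H] per rat. Vehicle was 10% Poloxamer 188 adjusted to pH 8.0 with NaHCO3 and diluted 1:1 with PBS. Tolerability was observed over 6 h with blood sampling, and the study ended at 6 h.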

[6] = tested on: Liver; experiment: Drug uptake in Sprague-Dawley rat liver at 31 uCi, iv after 6 hrs by scintillation counting method; format: ADME, organism-based; details: in vivo
In short: (§2)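 Three female Sprague Dawley rats, about 23 weeks old. IV tail-vein dose of 5 mg/kg 3H-conjugate (31.0 µCi/rat) in 10% Poloxamer 188, pH 8.0 with NaHCO3, diluted 1:1 with PBS. Blood was drawn at 0.5 to 6 h. At 6 h tissues, including long bones, were taken and analysed for radioactivity by oxidation and scintillation counting.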

[7] = tested on: Bone; experiment: Drug uptake in Sprague-Dawley rat bone at 31 uCi, iv after 6 hrs by scintillation counting method; format: ADME, organism-based, Bone element; details: in vivo; in short: as §2
[8] = tested on: Bone; experiment: Drug uptake in Sprague-Dawley rat bone at 8.9 uCi, iv administered as bolus dose after 6 hrs; format: ADME, organism-based, Bone element; details: in vivo
In short: (§3)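 Female Sprague Dawley rats, about 13 weeks old, in five groups of three. Single IV tail-vein bolus of mixed 3H-conjugate (8.90 µCi/rat) and 14C-conjugate (1.77 µCi/rat), total dose 5.0 mg/kg. Vehicle was 10% Poloxamer 188, brought to pH 8.0 with NaHCO3, then diluted with an equal volume of PBS. Groups were killed at 6 h, 1, 7, 14 and 28 days. Tissues and femurs were incinerated in a biological oxidizer. Values are % of administered dose, with skeleton taken as 8% of body weight, averaged over three rats.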

[9] = tested on: Bone; experiment: Drug uptake in Sprague-Dawley rat bone at 8.9 uCi, iv administered as bolus dose after 1 day; format: ADME, organism-based, Bone element; details: in vivo, 24 h; in short: as §3
[10] = tested on: Bone; experiment: Drug uptake in Sprague-Dawley rat bone at 8.9 uCi, iv administered as bolus dose after 7 days; format: ADME, organism-based, Bone element; details: in vivo, 168 h; in short: as §3
[11] = tested on: Bone; experiment: Drug uptake in Sprague-Dawley rat bone at 8.9 uCi, iv administered as bolus dose after 14 days; format: ADME, organism-based, Bone element; details: in vivo, 336 h; in short: as §3
[12] = tested on: Liver; experiment: Drug uptake in Sprague-Dawley rat liver at 8.9 uCi, iv administered as bolus dose after 6 hrs; format: ADME, organism-based; details: in vivo; in short: as §3
[13] = tested on: Liver; experiment: Drug uptake in Sprague-Dawley rat liver at 8.9 uCi, iv administered as bolus dose after 1 day; format: ADME, organism-based; details: in vivo, 24 h; in short: as §3
[14] = tested on: Liver; experiment: Drug uptake in Sprague-Dawley rat liver at 8.9 uCi, iv administered as bolus dose after 7 days; format: ADME, organism-based; details: in vivo, 168 h; in short: as §3
[15] = tested on: Liver; experiment: Drug uptake in Sprague-Dawley rat liver at 8.9 uCi, iv administered as bolus dose after 14 days; format: ADME, organism-based; details: in vivo, 336 h; in short: as §3
[16] = tested on: Spleen; experiment: Drug uptake in Sprague-Dawley rat spleen at 8.9 uCi, iv administered as bolus dose after 6 hrs; format: ADME, organism-based; details: in vivo
In short: (§4)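 Female Sprague Dawley rats, about 13 weeks old on arrival, in five groups of three. Single IV tail-vein bolus of mixed [3H]- and [14C]-labelled conjugate (8.90 and 1.77 µCi/rat), total 5.0 mg/kg. Vehicle was 10% Poloxamer 188 adjusted to pH 8.0 with NaHCO3, then diluted with an equal volume of PBS. Groups killed at 6 h, 1, 7, 14 and 28 days. Spleen radioactivity measured by oxidizer incineration and reported as percent of administered dose, averaged over three rats.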

[17] = tested on: Spleen; experiment: Drug uptake in Sprague-Dawley rat spleen at 8.9 uCi, iv administered as bolus dose after 1 day; format: ADME, organism-based; details: in vivo, 24 h; in short: as §4
[18] = tested on: Spleen; experiment: Drug uptake in Sprague-Dawley rat spleen at 8.9 uCi, iv administered as bolus dose after 7 days; format: ADME, organism-based; details: in vivo, 168 h; in short: as §4
[19] = tested on: Spleen; experiment: Drug uptake in Sprague-Dawley rat spleen at 8.9 uCi, iv administered as bolus dose after 14 days; format: ADME, organism-based; details: in vivo, 336 h; in short: as §4
[20] = tested on: Kidney; experiment: Drug uptake in Sprague-Dawley rat kidney at 8.9 uCi, iv administered as bolus dose after 6 hrs; format: ADME, organism-based; details: in vivo; in short: as §3
[21] = tested on: Kidney; experiment: Drug uptake in Sprague-Dawley rat kidney at 8.9 uCi, iv administered as bolus dose after 1 day; format: ADME, organism-based; details: in vivo, 24 h; in short: as §3
[22] = tested on: Kidney; experiment: Drug uptake in Sprague-Dawley rat kidney at 8.9 uCi, iv administered as bolus dose after 7 days; format: ADME, organism-based; details: in vivo, 168 h; in short: as §3
[23] = tested on: Kidney; experiment: Drug uptake in Sprague-Dawley rat kidney at 8.9 uCi, iv administered as bolus dose after 14 days; format: ADME, organism-based; details: in vivo, 336 h; in short: as §3
[24] = tested on: Heart; experiment: Drug uptake in Sprague-Dawley rat heart at 8.9 uCi, iv administered as bolus dose after 6 hrs; format: ADME, organism-based; details: in vivo; in short: as §3
[25] = tested on: Heart; experiment: Drug uptake in Sprague-Dawley rat heart at 8.9 uCi, iv administered as bolus dose after 1 day; format: ADME, organism-based; details: in vivo, 24 h; in short: as §3
[26] = tested on: Heart; experiment: Drug uptake in Sprague-Dawley rat heart at 8.9 uCi, iv administered as bolus dose after 7 days; format: ADME, organism-based; details: in vivo, 168 h; in short: as §3
[27] = tested on: Brain; experiment: Drug uptake in Sprague-Dawley rat brain at 8.9 uCi, iv administered as bolus dose after 6 hrs; format: ADME, organism-based; details: in vivo; in short: as §3
[28] = tested on: Brain; experiment: Drug uptake in Sprague-Dawley rat brain at 8.9 uCi, iv administered as bolus dose after 1 day; format: ADME, organism-based; details: in vivo, 24 h; in short: as §3
[29] = Drug metabolism in rat plasma at 100 uM measured after 24 hrs by HPLC analysis; format: ADME, cell-free; details: read-out: Drug metabolism
In short: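 Conjugate incubated in rat plasma at 37 °C for 24 h and compared with inactivated control plasma. Aliquots were taken at 0, 1, 2, 4 and 24 h and quenched with methanol containing 1.0 M HCl, then centrifuged. Remaining conjugate in the supernatant was quantified by reverse-phase HPLC with UV detection at 254 nm.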

[30] = tested on: Bone; experiment: Drug uptake in Sprague-Dawley rat bone at 8.9 uCi, iv administered as bolus dose after 28 days; format: ADME, organism-based, Bone element; details: in vivo, 672 h; in short: as §3
[31] = tested on: Liver; experiment: Drug uptake in Sprague-Dawley rat liver at 8.9 uCi, iv administered as bolus dose after 28 days; format: ADME, organism-based; details: in vivo, 672 h; in short: as §3
[32] = tested on: Spleen; experiment: Drug uptake in Sprague-Dawley rat spleen at 8.9 uCi, iv administered as bolus dose after 28 days; format: ADME, organism-based; details: in vivo, 672 h; in short: as §4
[33] = tested on: Kidney; experiment: Drug uptake in Sprague-Dawley rat kidney at 8.9 uCi, iv administered as bolus dose after 28 days; format: ADME, organism-based; details: in vivo, 672 h; in short: as §3
[34] = tested on: Rattus norvegicus; experiment: Toxicity in Sprague-Dawley rat assessed as behavioral change at 8.9 uCi, iv administered as bolus dose after 28 dyas; format: organism-based; details: in vivo
In short: (§5)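 Same dual-label study: female Sprague Dawley rats got one IV tail-vein bolus of [3H] (8.90 µCi) plus [14C] (1.77 µCi) conjugate, total 5.0 mg/kg, in Poloxamer 188/PBS vehicle at pH 8.0. Groups of three were sacrificed up to 28 days after dosing.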

[35] = tested on: Rattus norvegicus; experiment: Toxicity in Sprague-Dawley rat assessed as unusual reaction at 8.9 uCi, iv administered as bolus dose after 28 dyas; format: organism-based; details: in vivo; in short: as §5

[3H]c1ccc(C(F)(F)[C@@H](/C=C/[C@H]2CCC(=O)N2CCCCCCC(=O)OCC)OC(=O)Cc2ccc(COC(=O)N[C@@H](CC(C)C)C(=O)N[C@@H](CCCNC(=N)N)C(=O)Nc3ccc(COC(=O)NCCCC(O)(P(=O)(O)O)P(=O)(O)O)cc3)cc2)cc1
Drug metabolism [1]: 27% | Drug metabolism [2]: 44% | Drug metabolism [3]: 53% | Drug metabolism [4]: < 3% | Activity [5]: Toxic | Drug uptake [6]: Active | Drug uptake [7]: 2.5 %ID | Drug uptake [8]: 2.1 %ID | Drug uptake [9]: 2.12 %ID | Drug uptake [10]: 1.3 %ID | Drug uptake [11]: 0.8 %ID | Drug uptake [12]: 8.95 %ID | Drug uptake [13]: 2.33 %ID | Drug uptake [14]: 0.48 %ID | Drug uptake [15]: 0.3 %ID | Drug uptake [16]: 0.35 %ID | Drug uptake [17]: 0.22 %ID | Drug uptake [18]: 0.076 %ID | Drug uptake [19]: 0.039 %ID | Drug uptake [20]: 0.21 %ID | Drug uptake [21]: 0.11 %ID | Drug uptake [22]: 0.053 %ID | Drug uptake [23]: 0.026 %ID | Drug uptake [24]: 0.025 %ID | Drug uptake [25]: 0.021 %ID | Drug uptake [26]: 0.014 %ID | Drug uptake [27]: 0.022 %ID | Drug uptake [28]: 0.025 %ID | metabolised at 24 h, 100 µM [29]: 55% | Drug uptake [30]: 0.74 %ID | Drug uptake [31]: 0.08 %ID | Drug uptake [32]: 0.037 %ID | Drug uptake [33]: 0.017 %ID | Activity [34]: Non-Toxic | Activity [35]: Non-Toxic
